Assay results as given in ChEMBL document CHEMBL4020842, “Discovery of N1-(4-((7-Cyclopentyl-6-(dimethylcarbamoyl)-7 H-pyrrolo[2,3- d]pyrimidin-2-yl)amino)phenyl)- N8-hydroxyoctanediamide as a Novel Inhibitor Targeting Cyclin-dependent Kinase 4/9 (CDK4/9) and Histone Deacetlyase1 (HDAC1) against Malignant Cancer” (J Med Chem, 2018).
pIC50: −log10 of the molar value. The source made the active and inactive calls. The rule behind the calls is not given here.

Columns and labels:
A549 [1] = test: Cytotoxicity against human A549 cells assessed as reduction in cell viability after 72 hrs by CCK8 assay; assay type: functional, cell-based; conditions: A549, 72 h
T47D [2] = test: Cytotoxicity against human T47D cells assessed as reduction in cell viability after 72 hrs by CCK8 assay; assay type: functional, cell-based
A549 [3] = test: Cell cycle arrest in human A549 cells assessed as accumulation at G0/G1 phase after 24 hrs by propidium iodide staining based flow cytometry; assay type: functional
How it was run: (§1)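 Cells were exposed for 24 h to a range of concentrations (625 nM, 2.5 and 10 µM), with DMSO vehicle as control. They were then stained with propidium iodide and analysed by flow cytometry to obtain the percentages of cells in G0/G1, S and G2 phases.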

HepG2 [4] = test: Cell cycle arrest in human HepG2 cells assessed as accumulation at G0/G1 phase after 24 hrs by propidium iodide staining based flow cytometry; assay type: functional; how it was run: as §1
MDA-MB-231 [5] = test: Cytotoxicity against human MDA-MB-231 cells assessed as reduction in cell viability after 72 hrs by CCK8 assay; assay type: functional, cell-based; conditions: MDA-MB-231, 72 h
NCI-H1299 = test: Cytotoxicity against human NCI-H1299 cells assessed as reduction in cell viability after 72 hrs by CCK8 assay; assay type: functional, cell-based; conditions: NCI-H1299, 72 h
T47D [6] = test: Cell cycle arrest in human T47D cells assessed as accumulation at G0/G1 phase after 24 hrs by propidium iodide staining based flow cytometry; assay type: functional; how it was run: as §1
Hep 3B2 [7] = test: Cytotoxicity against human Hep3B cells assessed as reduction in cell viability after 72 hrs by CCK8 assay
4T1 [8] = test: Antitumor activity against mouse Fluc-labeled 4T1 cells implanted in Balb/c mouse assessed as tumor growth inhibition at 130 mg/kg, ip administered daily for 18 days measured after 8 to 25 days by bioluminescence assay relative to control; assay type: functional; conditions: 4T1, ip, read-out: TGI
NCI-H460 [9] = test: Cytotoxicity against human NCI-H460 cells assessed as reduction in cell viability after 72 hrs by CCK8 assay; assay type: functional, cell-based; conditions: NCI-H460, 72 h
4T1 [10] = test: Cytotoxicity against mouse 4T1 cells assessed as reduction in cell viability after 72 hrs by CCK8 assay; assay type: functional, cell-based; conditions: 4T1, 72 h
HepG2 [11] = test: Cytotoxicity against human HepG2 cells assessed as reduction in cell viability after 72 hrs by CCK8 assay; assay type: functional, cell-based; conditions: HepG2, 72 h
Hep 3B2 [12] = test: Cell cycle arrest in human Hep3B cells assessed as accumulation at G0/G1 phase after 24 hrs by propidium iodide staining based flow cytometry; assay type: functional; how it was run: as §1
MDA-MB-231 [13] = test: Cell cycle arrest in human MDA-MB-231 cells assessed as accumulation at G0/G1 phase after 24 hrs by propidium iodide staining based flow cytometry; assay type: functional; how it was run: as §1
4T1 [14] = test: Antitumor activity against mouse Fluc-labeled 4T1 cells implanted in Balb/c mouse assessed as tumor growth inhibition at 130 mg/kg, po administered daily via gavage for 18 days by bioluminescence assay relative to control; assay type: functional; conditions: 4T1, po, 432 h, read-out: TGI
4T1 [15] = test: Antitumor activity against mouse Fluc-labeled 4T1 cells implanted in Balb/c mouse assessed as reduction in tumor weight at 130 mg/kg, ip administered daily for 18 days measured after 8 to 25 days; assay type: functional, organism-based
How it was run: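 Luciferase (Fluc) reporter introduced into 4T1 cells by lentiviral transduction. Cells implanted orthotopically into mammary fat pads of female BALB/c mice aged 6–8 weeks. Once tumours averaged 100 mm3, dosing was daily by IP injection. Bioluminescence imaging was done at days 8 and 25 to reflect viable tumour cell number. Tumour weight was recorded at study end.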

MDA-MB-468 = test: Cytotoxicity against human MDA-MB-468 cells assessed as reduction in cell viability after 72 hrs by CCK8 assay; assay type: functional, cell-based; conditions: MDA-MB-468, 72 h
NCI-H460 [16] = test: Cell cycle arrest in human NCI-H460 cells assessed as accumulation at G0/G1 phase after 24 hrs by propidium iodide staining based flow cytometry; assay type: functional; how it was run: as §1

CN(C)C(=O)c1cc2cnc(Nc3ccc(N4CCNCC4)cn3)nc2n1C1CCCC1 [RIBOCICLIB]
pIC50 (A549 [1]): < 5.00 | pIC50 (T47D [2]): 5.21 | Activity (A549 [3]): Active | Activity (HepG2 [4]): Active | pIC50 (MDA-MB-231 [5]): < 5.00 | pIC50 (NCI-H1299): 5.26 | Activity (T47D [6]): Active | pIC50 (Hep 3B2 [7]): < 5.00 | inhibition in vivo at 130 mg/kg (4T1 [8]): 68.5% | pIC50 (NCI-H460 [9]): < 5.00 | pIC50 (4T1 [10]): < 5.00 | pIC50 (HepG2 [11]): < 5.00 | Activity (Hep 3B2 [12]): Active | Activity (MDA-MB-231 [13]): Active | inhibition in vivo at 130 mg/kg (4T1 [14]): 38.9% | Activity (4T1 [15]): Active | pIC50 (MDA-MB-468): < 5.00 | Activity (NCI-H460 [16]): Active
